In brackets after ≈: the same amount, converted by molar mass.
How the values were obtained:
Assay type in all cases: functional
Enterococcus faecium [1] = assay: Antibacterial activity against Enterococcus faecium 10-9 after 18 to 24 hrs by NCCLS method
Summary of the method: (§1)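 Standard NCCLS (M100-S11) MIC testing against Gram-positive and Gram-negative strains. Plates were incubated at 35 °C for 18–24 h. The MIC was read as the lowest concentration giving complete inhibition of visible bacterial growth.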

Escherichia coli [2] = assay: Antibacterial activity against extended spectrum beta-lactamases producing Escherichia coli 10-2 after 18 to 24 hrs by NCCLS method; summary of the method: as §1
Escherichia coli [3] = assay: Antibacterial activity against Escherichia coli 10-1 after 18 to 24 hrs by NCCLS method; summary of the method: as §1
Staphylococcus aureus [4] = assay: Antibacterial activity against methicillin-sensitive Staphylococcus aureus 10-14 after 18 to 24 hrs by NCCLS method; summary of the method: as §1
Escherichia coli [5] = assay: Antibacterial activity against Escherichia coli 10-2 after 18 to 24 hrs by NCCLS method; summary of the method: as §1
Escherichia coli [6] = assay: Antibacterial activity against extended spectrum beta-lactamases producing Escherichia coli 10-3 after 18 to 24 hrs by NCCLS method; summary of the method: as §1
Staphylococcus aureus [7] = assay: Antibacterial activity against methicillin-resistant Staphylococcus aureus 10-15 after 18 to 24 hrs by NCCLS method
Summary of the method: (§2)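 Incubated at 35 °C for 18–24 h under NCCLS (M100-S11) standards. MIC was read as the lowest concentration giving complete inhibition of visible bacterial growth.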

Klebsiella pneumoniae [8] = assay: Antibacterial activity against Klebsiella pneumoniae 10-3 after 18 to 24 hrs by NCCLS method; summary of the method: as §1
Enterococcus faecium [9] = assay: Antibacterial activity against Enterococcus faecium 10-6 after 18 to 24 hrs by NCCLS method; summary of the method: as §1
Streptococcus pneumoniae [10] = assay: Antibacterial activity against Streptococcus pneumoniae 10-6 after 18 to 24 hrs by NCCLS method; summary of the method: as §1
Staphylococcus aureus [11] = assay: Antibacterial activity against methicillin-sensitive Staphylococcus aureus 10-13 after 18 to 24 hrs by NCCLS method; summary of the method: as §1
Klebsiella pneumoniae [12] = assay: Antibacterial activity against extended spectrum beta-lactamases producing Klebsiella pneumoniae 10-3 after 18 to 24 hrs by NCCLS method; summary of the method: as §1
Pseudomonas aeruginosa [13] = assay: Antibacterial activity against Pseudomonas aeruginosa 10-5 after 18 to 24 hrs by NCCLS method; summary of the method: as §1
Staphylococcus aureus [14] = assay: Antibacterial activity against Staphylococcus aureus ATCC 2592 after 18 to 24 hrs by NCCLS method; summary of the method: as §1
Klebsiella pneumoniae [15] = assay: Antibacterial activity against extended spectrum beta-lactamases producing Klebsiella pneumoniae 10-2 after 18 to 24 hrs by NCCLS method; summary of the method: as §1
Pseudomonas aeruginosa [16] = assay: Antibacterial activity against Pseudomonas aeruginosa 10-20 after 18 to 24 hrs by NCCLS method; summary of the method: as §1
Enterococcus faecalis [17] = assay: Antibacterial activity against Enterococcus faecalis 10-5 after 18 to 24 hrs by NCCLS method; summary of the method: as §1
Pseudomonas aeruginosa [18] = assay: Antibacterial activity against Pseudomonas aeruginosa 10-12 after 18 to 24 hrs by NCCLS method; summary of the method: as §1
[19] = tested on: Staphylococcus epidermidis; assay: Antibacterial activity against methicillin-sensitive Staphylococcus epidermidis 10-11 after 18 to 24 hrs by NCCLS method; summary of the method: as §1
Escherichia coli [20] = assay: Antibacterial activity against Escherichia coli 10-3 after 18 to 24 hrs by NCCLS method; summary of the method: as §1
Escherichia coli [21] = assay: Antibacterial activity against Escherichia coli ATCC 25922 after 18 to 24 hrs by NCCLS method; summary of the method: as §1
Staphylococcus aureus [22] = assay: Antibacterial activity against methicillin-sensitive Staphylococcus aureus 10-11 after 18 to 24 hrs by NCCLS method; summary of the method: as §1
Streptococcus pneumoniae [23] = assay: Antibacterial activity against Streptococcus pneumoniae 10-1 after 18 to 24 hrs by NCCLS method; summary of the method: as §1
[24] = tested on: Staphylococcus epidermidis; assay: Antibacterial activity against methicillin-resistant Staphylococcus epidermidis 10-13 after 18 to 24 hrs by NCCLS method; summary of the method: as §2
Klebsiella pneumoniae [25] = assay: Antibacterial activity against Klebsiella pneumoniae 10-4 after 18 to 24 hrs by NCCLS method; summary of the method: as §1
Klebsiella pneumoniae [26] = assay: Antibacterial activity against extended spectrum beta-lactamases producing Klebsiella pneumoniae 10-1 after 18 to 24 hrs by NCCLS method; summary of the method: as §1
Enterococcus faecalis [27] = assay: Antibacterial activity against Enterococcus faecalis 10-7 after 18 to 24 hrs by NCCLS method; summary of the method: as §1
Pseudomonas aeruginosa [28] = assay: Antibacterial activity against Pseudomonas aeruginosa 10-18 after 18 to 24 hrs by NCCLS method; summary of the method: as §1
Pseudomonas aeruginosa [29] = assay: Antibacterial activity against Pseudomonas aeruginosa 10-9 after 18 to 24 hrs by NCCLS method; summary of the method: as §1
Staphylococcus aureus [30] = assay: Antibacterial activity against methicillin-resistant Staphylococcus aureus 10-11 after 18 to 24 hrs by NCCLS method; summary of the method: as §2
Escherichia coli [31] = assay: Antibacterial activity against extended spectrum beta-lactamases producing Escherichia coli 10-4 after 18 to 24 hrs by NCCLS method; summary of the method: as §1
Staphylococcus aureus [32] = assay: Antibacterial activity against methicillin-resistant Staphylococcus aureus 10-13 after 18 to 24 hrs by NCCLS method; summary of the method: as §2
[33] = tested on: Mycobacterium tuberculosis; assay: Antimycobacterial activity against Mycobacterium tuberculosis H37Rv ATCC 27294 by microplate alamar blue assay
Summary of the method: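 Microplate Alamar Blue fluorescence assay on strain H37Rv ATCC 27294. MIC was the lowest concentration cutting fluorescence by ≥90% against the mean of replicate bacterium-only controls.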

Pseudomonas aeruginosa [34] = assay: Antibacterial activity against Pseudomonas aeruginosa 10-15 after 18 to 24 hrs by NCCLS method; summary of the method: as §1
Klebsiella pneumoniae [35] = assay: Antibacterial activity against Klebsiella pneumoniae 10-2 after 18 to 24 hrs by NCCLS method; summary of the method: as §1
[36] = tested on: Staphylococcus epidermidis; assay: Antibacterial activity against methicillin-sensitive Staphylococcus epidermidis 10-15 after 18 to 24 hrs by NCCLS method; summary of the method: as §2
[37] = tested on: Staphylococcus epidermidis; assay: Antibacterial activity against methicillin-resistant Staphylococcus epidermidis 10-10 after 18 to 24 hrs by NCCLS method; summary of the method: as §2
Enterococcus faecalis [38] = assay: Antibacterial activity against Enterococcus faecalis 10-6 after 18 to 24 hrs by NCCLS method; summary of the method: as §1

SMILES	MIC (Enterococcus faecium [1]) [µg/mL]	MIC (Escherichia coli [2]) [µg/mL]	MIC (Escherichia coli [3]) [µg/mL]	MIC (Staphylococcus aureus [4]) [µg/mL]	MIC (Escherichia coli [5]) [µg/mL]	MIC (Escherichia coli [6]) [µg/mL]	MIC (Staphylococcus aureus [7]) [µg/mL]	MIC (Klebsiella pneumoniae [8]) [µg/mL]	MIC (Enterococcus faecium [9]) [µg/mL]	MIC (Streptococcus pneumoniae [10]) [µg/mL]	MIC (Staphylococcus aureus [11]) [µg/mL]	MIC (Klebsiella pneumoniae [12]) [µg/mL]	MIC (Pseudomonas aeruginosa [13]) [µg/mL]	MIC (Staphylococcus aureus [14]) [µg/mL]	MIC (Klebsiella pneumoniae [15]) [µg/mL]	MIC (Pseudomonas aeruginosa [16]) [µg/mL]	MIC (Enterococcus faecalis [17]) [µg/mL]	MIC (Pseudomonas aeruginosa [18]) [µg/mL]	MIC [19] [µg/mL]	MIC (Escherichia coli [20]) [µg/mL]	also measured
COc1ccc(CN2CCN(c3cc4c(cc3F)c(=O)c(C(=O)O)cn4C3CC3)CC2)c(Cl)c1OC	32 (≈ 62 µM)	> 128	> 128	0.5 (≈ 0.969 µM)	32 (≈ 62 µM)	> 128	64 (≈ 124 µM)	32 (≈ 62 µM)	4 (≈ 7.75 µM)	64 (≈ 124 µM)	0.5 (≈ 0.969 µM)	> 128	64 (≈ 124 µM)	0.06 (≈ 0.116 µM)	> 128	64 (≈ 124 µM)	8 (≈ 15.5 µM)	64 (≈ 124 µM)	1 (≈ 1.94 µM)	> 128	MIC (Escherichia coli [21]): 1 µg/mL (≈ 1.94 µM); MIC (Staphylococcus aureus [22]): 0.5 µg/mL (≈ 0.969 µM); MIC (Streptococcus pneumoniae [23]): 2 µg/mL (≈ 3.88 µM); MIC [24]: 32 µg/mL (≈ 62 µM); MIC (Klebsiella pneumoniae [25]): > 128 µg/mL; MIC (Klebsiella pneumoniae [26]): > 128 µg/mL; MIC (Enterococcus faecalis [27]): 32 µg/mL (≈ 62 µM); MIC (Pseudomonas aeruginosa [28]): 128 µg/mL (≈ 248 µM); MIC (Pseudomonas aeruginosa [29]): 128 µg/mL (≈ 248 µM); MIC (Staphylococcus aureus [30]): 64 µg/mL (≈ 124 µM); MIC (Escherichia coli [31]): > 128 µg/mL; MIC (Staphylococcus aureus [32]): 128 µg/mL (≈ 248 µM); MIC [33]: 2 µg/mL (≈ 3.88 µM); MIC (Pseudomonas aeruginosa [34]): 64 µg/mL (≈ 124 µM); MIC (Klebsiella pneumoniae [35]): > 128 µg/mL; MIC [36]: 32 µg/mL (≈ 62 µM); MIC [37]: 32 µg/mL (≈ 62 µM); MIC (Enterococcus faecalis [38]): 64 µg/mL (≈ 124 µM)
O=C(O)c1cn(C2CC2)c2cc(N3CCN(Cc4ccc5c(c4)OCO5)CC3)c(F)cc2c1=O	8 (≈ 17.2 µM)	> 128	> 128	1 (≈ 2.15 µM)	16 (≈ 34.4 µM)	> 128	16 (≈ 34.4 µM)	8 (≈ 17.2 µM)	8 (≈ 17.2 µM)	16 (≈ 34.4 µM)	1 (≈ 2.15 µM)	> 128	16 (≈ 34.4 µM)	0.25 (≈ 0.537 µM)	> 128	16 (≈ 34.4 µM)	16 (≈ 34.4 µM)	32 (≈ 68.7 µM)	2 (≈ 4.3 µM)	16 (≈ 34.4 µM)	MIC (Escherichia coli [21]): 0.25 µg/mL (≈ 0.537 µM); MIC (Staphylococcus aureus [22]): 0.5 µg/mL (≈ 1.07 µM); MIC (Streptococcus pneumoniae [23]): 8 µg/mL (≈ 17.2 µM); MIC [24]: 16 µg/mL (≈ 34.4 µM); MIC (Klebsiella pneumoniae [25]): > 128 µg/mL; MIC (Klebsiella pneumoniae [26]): > 128 µg/mL; MIC (Enterococcus faecalis [27]): 16 µg/mL (≈ 34.4 µM); MIC (Pseudomonas aeruginosa [28]): 8 µg/mL (≈ 17.2 µM); MIC (Pseudomonas aeruginosa [29]): 16 µg/mL (≈ 34.4 µM); MIC (Staphylococcus aureus [30]): 32 µg/mL (≈ 68.7 µM); MIC (Escherichia coli [31]): 16 µg/mL (≈ 34.4 µM); MIC (Staphylococcus aureus [32]): 64 µg/mL (≈ 137 µM); MIC [33]: 2 µg/mL (≈ 4.3 µM); MIC (Pseudomonas aeruginosa [34]): 16 µg/mL (≈ 34.4 µM); MIC (Klebsiella pneumoniae [35]): 64 µg/mL (≈ 137 µM); MIC [36]: 16 µg/mL (≈ 34.4 µM); MIC [37]: 16 µg/mL (≈ 34.4 µM); MIC (Enterococcus faecalis [38]): 32 µg/mL (≈ 68.7 µM)

Reference: ChEMBL document CHEMBL2157880, “Synthesis, antimycobacterial and antibacterial activity of ciprofloxacin derivatives containing a N-substituted benzyl moiety” (2012)
